# System: Fibroblast
# Test: Multiplex assay against human fibroblast
# Type: toxicity, cell-based
# Method in brief: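 Live cells were stained at seeding with Hoechst33342, BioTracker Green Microtubule Cytoskeleton Dye, MitoTracker Red and Annexin V Alexa Fluor 680. Following compound addition, they were imaged on a CQ1 microscope at 37°C and 5% CO2 and gated by CellPathfinder machine learning into Hoechst high-intensity objects or normal cells, with normal cells split into healthy, pyknosed or fragmented nuclei and pyknosed cells into mitotic or apoptotic. Tubulin, mitochondrial-mass and membrane-permeability phenotypes are per cents of healthy-nucleus cells.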
# [1] = 12 h, 1 µM, compound concentration 1 uM, replicate 1
# [2] = 12 h, 1 µM, compound concentration 1 uM, replicate 2
# [3] = 12 h, 10 µM, compound concentration 10 uM, replicate 1
# [4] = 12 h, 10 µM, compound concentration 10 uM, replicate 2
# [5] = 24 h, 1 µM, compound concentration 1 uM, replicate 1
# [6] = 24 h, 1 µM, compound concentration 1 uM, replicate 2
# [7] = 24 h, 10 µM, compound concentration 10 uM, replicate 1
# [8] = 24 h, 10 µM, compound concentration 10 uM, replicate 2
# [9] = 48 h, 1 µM, compound concentration 1 uM, replicate 1
# [10] = 48 h, 1 µM, compound concentration 1 uM, replicate 2
# [11] = 48 h, 10 µM, compound concentration 10 uM, replicate 1
# [12] = 48 h, 10 µM, compound concentration 10 uM, replicate 2
structure (smiles),measurement,setting,value
CC(C)NCC(O)COc1ccc(CCOCC2CC2)cc1.Cl (stereo not drawn) [BETAXOLOL HYDROCHLORIDE],Population Apoptotic (%),[1],41%
same,Population Fragmented Nuclei (%),[1],22%
same,Population Healthy Nuclei (%),[1],47%
same,Population Hoechst High Intensity Objects (%),[1],4%
same,Population Membrane Permeable-Phenotype (%),[1],23%
same,Population Mitochondria Different-Phenotype (%),[1],2%
same,Population Mitotic Cells (%),[1],58%
same,Population Normal (%),[1],95%
same,Population Pyknosed Nuclei (%),[1],30%
same,Population Tubulin-Different-Phenotype (%),[1],39%
same,Total Cell Count,[1],84
same,Population Apoptotic (%),[2],100%
same,Population Fragmented Nuclei (%),[2],2%
same,Population Healthy Nuclei (%),[2],95%
same,Population Hoechst High Intensity Objects (%),[2],16%
same,Population Membrane Permeable-Phenotype (%),[2],6%
same,Population Mitotic Cells (%),[2],0%
same,Population Normal (%),[2],83%
same,Population Pyknosed Nuclei (%),[2],2%
same,Population Tubulin-Different-Phenotype (%),[2],9%
same,Total Cell Count,[2],55
same,Population Apoptotic (%),[3],67%
same,Population Fragmented Nuclei (%),[3],17%
same,Population Healthy Nuclei (%),[3],55%
same,Population Hoechst High Intensity Objects (%),[3],16%
same,Population Membrane Permeable-Phenotype (%),[3],10%
same,Population Mitochondria Different-Phenotype (%),[3],17%
same,Population Mitotic Cells (%),[3],32%
same,Population Normal (%),[3],83%
same,Population Pyknosed Nuclei (%),[3],26%
same,Population Tubulin-Different-Phenotype (%),[3],58%
same,Total Cell Count,[3],125
same,Population Apoptotic (%),[4],23%
same,Population Fragmented Nuclei (%),[4],9%
same,Population Healthy Nuclei (%),[4],77%
same,Population Hoechst High Intensity Objects (%),[4],7%
same,Population Membrane Permeable-Phenotype (%),[4],5%
same,Population Mitochondria Different-Phenotype (%),[4],72%
same,Population Mitotic Cells (%),[4],76%
same,Population Normal (%),[4],92%
same,Population Pyknosed Nuclei (%),[4],13%
same,Population Tubulin-Different-Phenotype (%),[4],49%
same,Total Cell Count,[4],107
same,Population Apoptotic (%),[5],30%
same,Population Fragmented Nuclei (%),[5],20%
same,Population Healthy Nuclei (%),[5],55%
same,Population Hoechst High Intensity Objects (%),[5],9%
same,Population Membrane Permeable-Phenotype (%),[5],30%
same,Population Mitochondria Different-Phenotype (%),[5],4%
same,Population Mitotic Cells (%),[5],70%
same,Population Normal (%),[5],90%
same,Population Pyknosed Nuclei (%),[5],24%
same,Population Tubulin-Different-Phenotype (%),[5],34%
same,Total Cell Count,[5],92
same,Population Apoptotic (%),[6],33%
same,Population Fragmented Nuclei (%),[6],3%
same,Population Healthy Nuclei (%),[6],85%
same,Population Hoechst High Intensity Objects (%),[6],5%
same,Population Membrane Permeable-Phenotype (%),[6],4%
same,Population Mitochondria Different-Phenotype (%),[6],6%
same,Population Mitotic Cells (%),[6],66%
same,Population Normal (%),[6],94%
same,Population Pyknosed Nuclei (%),[6],10%
same,Population Tubulin-Different-Phenotype (%),[6],2%
same,Total Cell Count,[6],59
same,Population Apoptotic (%),[7],74%
same,Population Fragmented Nuclei (%),[7],25%
same,Population Healthy Nuclei (%),[7],50%
same,Population Hoechst High Intensity Objects (%),[7],15%
same,Population Membrane Permeable-Phenotype (%),[7],19%
same,Population Mitochondria Different-Phenotype (%),[7],21%
same,Population Mitotic Cells (%),[7],25%
same,Population Normal (%),[7],84%
same,Population Pyknosed Nuclei (%),[7],23%
same,Population Tubulin-Different-Phenotype (%),[7],64%
same,Total Cell Count,[7],133
same,Population Apoptotic (%),[8],40%
same,Population Fragmented Nuclei (%),[8],7%
same,Population Healthy Nuclei (%),[8],78%
same,Population Hoechst High Intensity Objects (%),[8],5%
same,Population Membrane Permeable-Phenotype (%),[8],5%
same,Population Mitochondria Different-Phenotype (%),[8],78%
same,Population Mitotic Cells (%),[8],60%
same,Population Normal (%),[8],94%
same,Population Pyknosed Nuclei (%),[8],15%
same,Population Tubulin-Different-Phenotype (%),[8],46%
same,Total Cell Count,[8],106
same,Population Apoptotic (%),[9],76%
same,Population Fragmented Nuclei (%),[9],33%
same,Population Healthy Nuclei (%),[9],50%
same,Population Hoechst High Intensity Objects (%),[9],12%
same,Population Membrane Permeable-Phenotype (%),[9],30%
same,Population Mitochondria Different-Phenotype (%),[9],4%
same,Population Mitotic Cells (%),[9],23%
same,Population Normal (%),[9],87%
same,Population Pyknosed Nuclei (%),[9],15%
same,Population Tubulin-Different-Phenotype (%),[9],45%
same,Total Cell Count,[9],95
same,Population Apoptotic (%),[10],83%
same,Population Fragmented Nuclei (%),[10],27%
same,Population Healthy Nuclei (%),[10],67%
same,Population Membrane Permeable-Phenotype (%),[10],13%
same,Population Mitochondria Different-Phenotype (%),[10],1%
same,Population Mitotic Cells (%),[10],16%
same,Population Pyknosed Nuclei (%),[10],4%
same,Population Tubulin-Different-Phenotype (%),[10],35%
same,Total Cell Count,[10],157
same,Population Apoptotic (%),[11],76%
same,Population Fragmented Nuclei (%),[11],41%
same,Population Healthy Nuclei (%),[11],50%
same,Population Hoechst High Intensity Objects (%),[11],24%
same,Population Membrane Permeable-Phenotype (%),[11],22%
same,Population Mitochondria Different-Phenotype (%),[11],4%
same,Population Mitotic Cells (%),[11],23%
same,Population Normal (%),[11],75%
same,Population Pyknosed Nuclei (%),[11],8%
same,Population Tubulin-Different-Phenotype (%),[11],55%
same,Total Cell Count,[11],196
same,Population Apoptotic (%),[12],100%
same,Population Fragmented Nuclei (%),[12],48%
same,Population Hoechst High Intensity Objects (%),[12],20%
same,Population Membrane Permeable-Phenotype (%),[12],15%
same,Population Mitochondria Different-Phenotype (%),[12],2%
same,Population Mitotic Cells (%),[12],0%
same,Population Normal (%),[12],79%
same,Population Pyknosed Nuclei (%),[12],0%
same,Population Tubulin-Different-Phenotype (%),[12],66%
same,Total Cell Count,[12],278

# From ChEMBL document CHEMBL4689842, “EUbOPEN Chemogenomics Library wave 1” (2021)
